{"source": "ChEMBL document CHEMBL3286113", "about": "“New potent antibacterial oxazolidinone (MRX-I) with an improved class safety profile” (J Med Chem, 2014)", "key": {"Homo sapiens": {"tested_on": "Homo sapiens", "assay": "Toxicity in human assessed as change in platelet count at 600 to 800 mg, po administered as single dose with meal on day 1 and day 15 followed by bid with meal on day 2 to day 14 measured during compound treatment", "type": "organism-based", "settings": "in vivo; call rule not given here"}, "Staphylococcus aureus [1]": {"tested_on": "Staphylococcus aureus", "assay": "Antibacterial activity against methicillin-resistant Staphylococcus aureus isolate 0612", "type": "functional"}, "[2]": {"assay": "AUC (0 to infinity) in fasted human at 600 mg, po administered as single dose", "type": "ADME, organism-based", "set-up": "dose 600 mg, route oral, time infinity", "settings": "plasma", "outline": "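Single-dose, three-period Latin-square crossover in 12 healthy volunteers (6 of each gender). Each received single oral 300, 600 and 900 mg doses under fasting conditions, with a 1-week washout between doses. PK parameters, including AUC0−inf, came from a noncompartmental model.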"}, "Rattus norvegicus [3]": {"tested_on": "Rattus norvegicus", "assay": "Toxicity in female rat assessed as effect on reticulocyte count at 20 mg/kg/day, po bid administered for 4 weeks (reference value: 1.48%)", "type": "organism-based", "set-up": "route oral", "settings": "in vivo, 672 h"}, "[4]": {"assay": "Tmax in human at 600 mg, po administered as single dose with meal measured on day 1", "type": "ADME, organism-based", "settings": "in vivo", "outline": "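Randomized, double-blind, placebo-controlled multiple-dose study in 32 healthy subjects, half male and half female. Dosing was 600 or 800 mg orally with a meal, 28 doses over 15 days. A single dose was given on days 1 and 15 for full PK, with Q12h (BID) dosing on days 2−14.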"}, "Staphylococcus": {"tested_on": "Staphylococcus", "assay": "Antibacterial activity against coagulase-negative Staphylococcus", "type": "functional"}, "Rattus norvegicus [5]": {"tested_on": "Rattus norvegicus", "assay": "Toxicity in female rat assessed as effect on hematocrit level at 100 mg/kg/day, po bid administered for 4 weeks (reference value: 39.08%)", "type": "organism-based", "set-up": "route oral", "settings": "in vivo, 672 h"}, "Rattus norvegicus [6]": {"tested_on": "Rattus norvegicus", "assay": "Toxicity in female rat assessed as effect on lymphocyte count at 100 mg/kg/day, po bid administered for 4 weeks (reference value: 74.8%)", "type": "organism-based", "set-up": "route oral", "settings": "in vivo, 672 h"}, "Rattus norvegicus [7]": {"tested_on": "Rattus norvegicus", "assay": "Toxicity in female rat assessed as effect on mean corpuscular hemoglobin level at 20 mg/kg/day, po bid administered for 4 weeks (reference value: 19.5 pg)", "type": "organism-based", "set-up": "route oral", "settings": "in vivo, 672 h"}, "Streptococcus pyogenes": {"tested_on": "Streptococcus pyogenes", "assay": "Antibacterial activity against Streptococcus pyogenes", "type": "functional"}, "Canis familiaris": {"organism": "Canis familiaris", "assay": "Drug uptake in dog measured over 7 days", "type": "ADME, organism-based, Canis lupus familiaris", "settings": "in vivo, 168 h"}, "[8]": {"assay": "Tmax in female rat at 15 mg/kg, po", "type": "ADME, organism-based", "set-up": "dose 15 mg/kg, route oral", "settings": "in vivo", "outline": "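Male and female rats received single oral doses of 5, 15 or 45 mg/kg, with 5 mg/kg iv as a reference arm. Tmax was read from the plasma concentration–time profile for each gender.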"}, "[9]": {"assay": "Tmax in fasted human at 300 mg, po administered as single dose", "type": "ADME, organism-based", "settings": "in vivo", "outline": "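Randomized single-dose, three-period Latin-square crossover in 12 healthy volunteers (six per gender), fasting. Single oral doses of 300, 600 and 900 mg were separated by a 1-week washout. PK parameters were derived by noncompartmental analysis.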"}, "Staphylococcus aureus [10]": {"tested_on": "Staphylococcus aureus", "assay": "Antibacterial activity against linezolid-resistant Staphylococcus aureus isolate 4184", "type": "functional"}, "[11]": {"assay": "Tmax in human at 900 mg, po administered as single dose at 30 mins post fat meal", "type": "ADME, organism-based", "settings": "in vivo", "outline": "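Crossover study in 12 healthy subjects (six per gender). A single oral 900 mg dose was given either fasting or 30 min after a fat-containing meal. Tmax was taken from plasma PK.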"}, "Cytochrome P450 2D6": {"target": "Cytochrome P450 2D6 (Homo sapiens, UniProt P10635)", "sequence (P10635 whole entry)": "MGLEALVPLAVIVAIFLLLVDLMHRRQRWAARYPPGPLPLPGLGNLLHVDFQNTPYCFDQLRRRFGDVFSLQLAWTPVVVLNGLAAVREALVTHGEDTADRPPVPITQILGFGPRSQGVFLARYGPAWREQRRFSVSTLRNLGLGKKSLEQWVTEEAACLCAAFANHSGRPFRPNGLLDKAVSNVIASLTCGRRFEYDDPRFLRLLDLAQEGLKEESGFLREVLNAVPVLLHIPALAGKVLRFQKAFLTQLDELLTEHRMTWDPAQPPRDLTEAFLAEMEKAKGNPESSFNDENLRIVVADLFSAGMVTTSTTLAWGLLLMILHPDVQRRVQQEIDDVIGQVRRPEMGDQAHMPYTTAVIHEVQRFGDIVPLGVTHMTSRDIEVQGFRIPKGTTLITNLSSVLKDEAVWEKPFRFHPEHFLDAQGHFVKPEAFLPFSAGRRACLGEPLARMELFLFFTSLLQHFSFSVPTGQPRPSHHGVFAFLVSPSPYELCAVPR", "assay": "Inhibition of CYP2D6 (unknown origin) at 1 to 200 uM", "type": "ADME"}, "[12]": {"assay": "Half life in po dosed rat", "type": "ADME, organism-based", "settings": "in vivo"}, "Staphylococcus aureus [13]": {"tested_on": "Staphylococcus aureus", "assay": "Antibacterial activity against methicillin-sensitive Staphylococcus aureus ATCC 29213 in po dosed mouse systemic infection model", "type": "functional", "settings": "ATCC 29213, po"}, "Staphylococcus aureus [14]": {"tested_on": "Staphylococcus aureus", "assay": "Antibacterial activity against Staphylococcus aureus measured after 8 serial passages", "type": "functional"}, "Enterococcus faecalis": {"tested_on": "Enterococcus faecalis", "assay": "Antibacterial activity against vancomycin-sensitive/high-level gentamycin-resistant Enterococcus faecalis isolate HH22 in po dosed mouse systemic infection model", "type": "functional", "settings": "EnGen0297, po"}, "Staphylococcus aureus [15]": {"tested_on": "Staphylococcus aureus", "assay": "Antibacterial activity against methicillin-resistant Staphylococcus aureus isolate 0605 in mouse thigh infection model assessed as reduction of log10 CFU per thigh at 80 mg/kg, po", "type": "functional"}, "Staphylococcus aureus [16]": {"tested_on": "Staphylococcus aureus", "assay": "Antibacterial activity against methicillin-sensitive Staphylococcus aureus ATCC 29213 in mouse thigh infection model assessed as reduction of log10 CFU per thigh at 10 mg/kg, po", "type": "functional", "outline": "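Mouse thigh infection with S. aureus ATCC29213 (MSSA), 10 animals per dosing group. Oral doses were 5, 10, 20, 40 and 80 mg/kg. The read-out was log CFU per thigh after treatment, and the reduction (ΔLogCFU/thigh) was reported.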"}, "Rattus norvegicus [17]": {"tested_on": "Rattus norvegicus", "assay": "Toxicity in female rat assessed as effect on hemoglobin level at 100 mg/kg/day, po bid administered for 4 weeks (reference value: 141.8 g/L)", "type": "organism-based", "set-up": "route oral", "settings": "in vivo, 672 h"}, "[18]": {"assay": "Toxicity in po dosed rat administered as bid for 4 weeks", "type": "organism-based", "settings": "in vivo"}, "[19]": {"assay": "Elimination half life in fasted human at 900 mg, po administered as single dose", "type": "ADME, organism-based", "settings": "in vivo, read-out: beta t1/2 (converted)", "outline": "(§1)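 Healthy volunteers (12; six of each sex) in a three-period Latin-square crossover. Each received single oral doses of 300, 600 and 900 mg under fasting conditions, with a 1-week washout between doses. Parameters from a noncompartmental model.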"}, "Staphylococcus aureus [20]": {"tested_on": "Staphylococcus aureus", "assay": "Antibacterial activity against methicillin-resistant Staphylococcus aureus isolate 0605 in mouse thigh infection model assessed as reduction of log10 CFU per thigh at 20 mg/kg, po", "type": "functional"}, "[21]": {"assay": "Cmax in fasted human at 600 mg, po administered as single dose", "type": "ADME, organism-based", "set-up": "dose 600 mg, route oral", "settings": "in vivo", "outline": "as §1"}, "Streptococcus anginosus": {"tested_on": "Streptococcus anginosus", "assay": "Antibacterial activity against Streptococcus anginosus", "type": "functional"}}}
{"smiles": "O=C1C=CN(c2c(F)cc(N3C[C@H](CNc4ccon4)OC3=O)c(F)c2F)CC1", "note": "[CONTEZOLID]", "values": [{"measurement": "Activity", "setting": "Homo sapiens", "value": "Non-toxic"}, {"measurement": "MIC", "setting": "Staphylococcus aureus [1]", "value": 2, "unit": "µg/mL"}, {"measurement": "AUC(0-inf)", "setting": "[2]", "value": 48300, "unit": "ng·h/mL"}, {"measurement": "Activity", "setting": "Rattus norvegicus [3]", "value": 1.3, "unit": "%"}, {"measurement": "Tmax", "setting": "[4]", "value": 0.65, "unit": "h"}, {"measurement": "MIC50", "setting": "Staphylococcus", "value": 0.5, "unit": "µg/mL"}, {"measurement": "MIC90", "setting": "Staphylococcus", "value": 0.5, "unit": "µg/mL"}, {"measurement": "Activity", "setting": "Rattus norvegicus [5]", "value": 36.48, "unit": "%"}, {"measurement": "Activity", "setting": "Rattus norvegicus [6]", "value": 78.8, "unit": "%"}, {"measurement": "Activity", "setting": "Rattus norvegicus [7]", "value": 20.2, "unit": "pg"}, {"measurement": "MIC50", "setting": "Streptococcus pyogenes", "value": 0.5, "unit": "µg/mL"}, {"measurement": "MIC90", "setting": "Streptococcus pyogenes", "value": 1, "unit": "µg/mL"}, {"measurement": "Drug uptake", "setting": "Canis familiaris", "value": "Not Active"}, {"measurement": "Tmax", "setting": "[8]", "value": 1.17, "unit": "h"}, {"measurement": "Tmax", "setting": "[9]", "value": 1.25, "unit": "h"}, {"measurement": "MIC", "setting": "Staphylococcus aureus [10]", "value": "> 16", "unit": "µg/mL"}, {"measurement": "Tmax", "setting": "[11]", "value": 1.63, "unit": "h"}, {"measurement": "inhibition (INH)", "setting": "Cytochrome P450 2D6", "value": "Not Active"}, {"measurement": "half-life", "setting": "[12]", "value": 1.5, "unit": "h"}, {"measurement": "ED50", "setting": "Staphylococcus aureus [13]", "value": 8, "unit": "mg/kg"}, {"measurement": "MIC", "setting": "Staphylococcus aureus [14]", "value": 2, "unit": "µg/mL"}, {"measurement": "ED50", "setting": "Enterococcus faecalis", "value": 7.4, "unit": "mg/kg"}, {"measurement": "deltalog10CFU", "setting": "Staphylococcus aureus [15]", "value": 4.53}, {"measurement": "deltalog10CFU", "setting": "Staphylococcus aureus [16]", "value": 3.29}, {"measurement": "Activity", "setting": "Rattus norvegicus [17]", "value": 134.8, "unit": "g/L"}, {"measurement": "NOAEL at 672 h", "setting": "[18]", "value": 100, "unit": "mg/kg/day"}, {"measurement": "half-life", "setting": "[19]", "value": 4.9, "unit": "h"}, {"measurement": "deltalog10CFU", "setting": "Staphylococcus aureus [20]", "value": 3.6}, {"measurement": "Cmax", "setting": "[21]", "value": 12200, "unit": "ng/mL"}, {"measurement": "MIC50", "setting": "Streptococcus anginosus", "value": 0.5, "unit": "µg/mL"}, {"measurement": "MIC90", "setting": "Streptococcus anginosus", "value": 1, "unit": "µg/mL"}]}
